Source: ChEMBL document CHEMBL5678815 (Clin Cancer Res, 2017)
Activity calls are given as the source filed them. The rule behind the calls is not given here.

Legend:
[1] = target: cAMP-dependent protein kinase catalytic subunit beta (Homo sapiens) (UniProt P22694); assay: Inhibition of human PKAC-beta assessed as remaining activity at 1 uM by ATP-competition binding assay relative to control
In short: (§1)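 Single-concentration (1 μM) screen in an ATP-site-dependent competition binding assay (KINOMEscan, outsourced) covering 395 human kinases, mutants included. Non-covalent binding was read as the remaining signal relative to the control signal.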

[2] = target: Serine/threonine-protein kinase/endoribonuclease IRE1 (Homo sapiens) (UniProt O75460); assay: Inhibition of human ERN1 assessed as remaining activity at 1 uM by ATP-competition binding assay relative to control
In short: (§2)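 Single-point profiling at 1μM in an ATP-site-dependent competition binding assay across a panel of 395 human kinases, including mutant forms. The read-out is kinase binding signal in the presence of test agent, expressed as inhibition relative to the control signal. This screen assessed noncovalent binding interactions.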

[3] = target: Homeodomain-interacting protein kinase 4 (Homo sapiens) (UniProt Q8NE63); assay: Inhibition of human HIPK4 assessed as remaining activity at 1 uM by ATP-competition binding assay relative to control; in short: as §2
[4] = target: Homeodomain-interacting protein kinase 1 (Homo sapiens) (UniProt Q86Z02); assay: Inhibition of human HIPK1 assessed as remaining activity at 1 uM by ATP-competition binding assay relative to control; in short: as §2
[5] = target: Receptor tyrosine-protein kinase erbB-2 (Homo sapiens) (UniProt P04626); assay: Inhibition of human ERBB2 assessed as remaining activity at 1 uM by ATP-competition binding assay relative to control; in short: as §2
[6] = target: Ephrin type-A receptor 1 (Homo sapiens) (UniProt P21709); assay: Inhibition of human EPHA1 assessed as remaining activity at 1 uM by ATP-competition binding assay relative to control
In short: (§3)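 KINOMEscan ATP-site-dependent competition binding panel of 395 human kinases, with compound tested at 1 μM. Binding is reported as remaining signal relative to control.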

[7] = target: Ribosomal protein S6 kinase alpha-4 (Homo sapiens) (UniProt O75676); assay: Inhibition of human RPS6KA4 assessed as remaining activity at 1 uM by ATP-competition binding assay relative to control; in short: as §1
Splenocyte = assay: In vivo inhibition of BCR signaling in female […] mouse assessed as change in phospho-S6 expression at 25 mg/kg, po administered and measured after stimulation with anti-IgM for 18 h by flow cytometry analysis; type: functional, organism-based
In short: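 Female C57BL/6 mice (5/group) received vehicle or 25 mg/kg drug by oral gavage at time zero, with spleens taken at time points from 3 to 24 h. Splenocytes were stimulated ex vivo with goat anti-mouse IgM at 10μg/mL for 18 h at 37°C in 5% CO2, then Fc-blocked and stained for CD19 plus CD69, CD86 or phospho-S6(S235/236), with 7-AAD to exclude dead cells. Read-out was flow cytometry on >5,000 gated CD19+ cells, compared with vehicle.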

[8] = target: Ephrin type-B receptor 2 (Homo sapiens) (UniProt P29323); assay: Inhibition of human EPHB2 assessed as remaining activity at 1 uM by ATP-competition binding assay relative to control; in short: as §2
[9] = target: Protein-tyrosine kinase 6 (Homo sapiens) (UniProt Q13882); assay: Inhibition of human BRK assessed as remaining activity at 1 uM by ATP-competition binding assay relative to control; in short: as §3
[10] = target: Serine/threonine-protein kinase Chk2 (Homo sapiens) (UniProt O96017); assay: Inhibition of human CHEK2 assessed as remaining activity at 1 uM by ATP-competition binding assay relative to control; in short: as §3
[11] = target: Calcium/calmodulin-dependent protein kinase type IV (Homo sapiens) (UniProt Q16566); assay: Inhibition of human CAMK4 assessed as remaining activity at 1 uM by ATP-competition binding assay relative to control; in short: as §3
[12] = target: Tyrosine-protein kinase JAK1 (Homo sapiens) (UniProt P23458); assay: Inhibition of human JAK1 JH2 domain assessed as remaining activity at 1 uM by ATP-competition binding assay relative to control; in short: as §2
[13] = tested on: Hepatocyte growth factor receptor (Homo sapiens), P08581 [M1250T]; assay: Inhibition of human MET M1250T mutant assessed as remaining activity at 1 uM by ATP-competition binding assay relative to control; in short: as §2
[14] = target: Fibroblast growth factor receptor 3 (Homo sapiens) (UniProt P22607); assay: Inhibition of human FGFR3 assessed as remaining activity at 1 uM by ATP-competition binding assay relative to control; in short: as §2
[15] = target: Dual specificity protein kinase CLK1 (Homo sapiens) (UniProt P49759); assay: Inhibition of human CLK1 assessed as remaining activity at 1 uM by ATP-competition binding assay relative to control; in short: as §3
[16] = target: Tyrosine-protein kinase Blk (Homo sapiens) (UniProt P51451); assay: Inhibition of human BLK assessed as remaining activity at 1 uM by ATP-competition binding assay relative to control; in short: as §3
[17] = target: Casein kinase I isoform gamma-3 (Homo sapiens) (UniProt Q9Y6M4); assay: Inhibition of human CSNK1G3 assessed as remaining activity at 1 uM by ATP-competition binding assay relative to control; in short: as §3
[18] = target: Casein kinase I isoform alpha-like (Homo sapiens) (UniProt Q8N752); assay: Inhibition of human CSNK1A1L assessed as remaining activity at 1 uM by ATP-competition binding assay relative to control; in short: as §3
[19] = target: cAMP-dependent protein kinase catalytic subunit alpha (Homo sapiens) (UniProt P17612); assay: Inhibition of human PKAC-alpha assessed as remaining activity at 1 uM by ATP-competition binding assay relative to control; in short: as §1
[20] = target: Tyrosine-protein kinase Yes (Homo sapiens) (UniProt P07947); assay: Inhibition of human YES assessed as remaining activity at 1 uM by ATP-competition binding assay relative to control; in short: as §1
[21] = target: Tyrosine-protein kinase BTK (Homo sapiens) (UniProt Q06187); conditions: dose < 100.0 nM
[22] = target: Serine/threonine-protein kinase pim-1 (Homo sapiens) (UniProt P11309); assay: Inhibition of human PIM1 assessed as remaining activity at 1 uM by ATP-competition binding assay relative to control; in short: as §2
[23] = target: Epidermal growth factor receptor (Homo sapiens) (UniProt P00533); assay: Inhibition of human EGFR assessed as remaining activity at 1 uM by ATP-competition binding assay relative to control; in short: as §3
[24] = target: Proto-oncogene tyrosine-protein kinase Src (Homo sapiens) (UniProt P12931); assay: Inhibition of human SRC assessed as remaining activity at 1 uM by ATP-competition binding assay relative to control; in short: as §1
[25] = target: 5'-AMP-activated protein kinase catalytic subunit alpha-1 (Homo sapiens) (UniProt Q13131); assay: Inhibition of human AMPK-alpha1 assessed as remaining activity at 1 uM by ATP-competition binding assay relative to control; in short: as §3
[26] = target: cGMP-dependent protein kinase 1 (Homo sapiens) (UniProt Q13976); assay: Inhibition of human PRKG1 assessed as remaining activity at 1 uM by ATP-competition binding assay relative to control; in short: as §1
[27] = target: Cyclin-dependent kinase 9 (Homo sapiens) (UniProt P50750); assay: Inhibition of human CDK9 assessed as remaining activity at 1 uM by ATP-competition binding assay relative to control; in short: as §3

Compound: CC#CC(=O)N1CCC[C@H]1c1nc(-c2ccc(C(=O)Nc3ccccn3)cc2)c2c(N)nccn12 [ACALABRUTINIB]
- Activity [1]: 88%
- Activity [2]: 85%
- Activity [3]: 88%
- Activity [4]: 90%
- Activity [5]: 2.1%
- Activity [6]: 76%
- Activity [7]: 90%
- Activity (Splenocyte): Active
- Activity [8]: 69%
- Activity [9]: 79%
- Activity [10]: 94%
- Activity [11]: 91%
- Activity [12]: 71%
- Activity [13]: 90%
- Activity [14]: 87%
- Activity [15]: 94%
- Activity [16]: 61%
- Activity [17]: 100%
- Activity [18]: 92%
- Activity [19]: 77%
- Activity [20]: 83%
- inhibition [21]: Active
- Activity [22]: 84%
- Activity [23]: 75%
- Activity [24]: 78%
- Activity [25]: 86%
- Activity [26]: 70%
- Activity [27]: 87%
